Laboratory results: ChEMBL document CHEMBL1125672, “2-acetylpyridine thiosemicarbazones. 13. Derivatives with antifilarial activity” (1991)

Key:
[1] = system: Onchocerca gutturosa; assay: Colorimetric quantification of male Onchocerca gutturosa viability, expressed as % inhibition of formazan formation at 5*10e-5 M conc. by using tetrazolium Dye MTT assay; format: functional
How it was run: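 Single intact male O. gutturosa, cultured with LLCMK2 feeder cells in MEM + 10% heat-inactivated FCS (5% CO2), drug added from DMSO (≤0.016% DMSO in controls). MTT read after 168 h: worm in 0.5 mg/mL MTT, 30 min at 36.5 °C, formazan solubilized in DMSO 1 h at room temperature, absorbance 490 nm vs DMSO blank.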

[2] = system: Onchocerca volvulus; assay: Mean motility score for treated Onchocerca volvulus excluding LLCMK2 feeder cells at a concentration of 3.1*10e-6 M at 24 h
[3] = system: Onchocerca gutturosa; assay: Mean motility score for treated Onchocerca gutturosa involving LLCMK2 feeder cells at a concentration of 5*10e-5 M at 1.5 h; format: functional
How it was run: (§1)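 Single male O. gutturosa worms (obtained following abattoir slaughter) per well in Eagle's MEM with 10% heat-inactivated fetal calf serum, penicillin, streptomycin, amphotericin B and bicarbonate, over LLCMK2 feeder cells, 5% CO2 in air. Drug dissolved in DMSO; controls received matched DMSO ≤0.016%. Motility scored 0 (immotile) to 10 (maximum control activity) every 30 min to 4.5 h, then days 1, 2, 3, 4, 7.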

[4] = system: Onchocerca gutturosa; assay: Mean motility score for treated Onchocerca gutturosa involving LLCMK2 feeder cells at a concentration of 3.05*10e-9 M at 48 h; format: functional; how it was run: as §1
[5] = system: Onchocerca volvulus; assay: Mean motility score for treated Onchocerca volvulus excluding LLCMK2 feeder cells at a concentration of 5*10e-5 M at 0.5 h
[6] = system: Onchocerca volvulus; assay: Mean motility score for treated Onchocerca volvulus excluding LLCMK2 feeder cells at a concentration of 3.1*10e-6 M at 72 h
[7] = system: Onchocerca gutturosa; assay: Mean motility score for treated Onchocerca gutturosa involving LLCMK2 feeder cells at a concentration of 3.05*10e-9 M at 4.5 h; format: functional; how it was run: as §1
[8] = system: Acanthocheilonema viteae; assay: anti-filarial Activity was measured against Acanthocheilonema viteae in jirds at 25 mg/kg/day(5 days) dose; format: functional
How it was run: (§2)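 Jirds with established B. pahangi or A. viteae infections were given drug once daily for 5 days by subcutaneous injection, at the maximum tolerated dose and, where supply allowed, graded lower doses. Tolerance was first checked in noninfected jirds with a single 200 mg/kg oral or subcutaneous dose, watching 72 h for excessive weight loss or death. Macrofilarial suppression was the read-out.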

[9] = system: Onchocerca gutturosa; assay: Mean motility score for treated Onchocerca gutturosa involving LLCMK2 feeder cells at a concentration of 3.05*10e-9 M at 72 h; format: functional; how it was run: as §1
[10] = system: Onchocerca gutturosa; assay: Mean motility score for treated Onchocerca gutturosa involving LLCMK2 feeder cells at a concentration of 3.05*10e-9 M at 168 h; format: functional; how it was run: as §1
[11] = system: Onchocerca gutturosa; assay: Mean motility score for treated Onchocerca gutturosa involving LLCMK2 feeder cells at a concentration of 5*10e-5 M at 48 h; format: functional
How it was run: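 Single male O. gutturosa worms per well in Eagle's MEM with 10% heat-inactivated fetal calf serum, antibiotics and bicarbonate, over LLCMK2 feeder cells, 5% CO2 in air. Test chemical dissolved in DMSO and diluted into medium; control wells got matched DMSO not exceeding 0.016%. Motility scored 0 (immotile) to 10 (maximum control motility) every 30 min for 4.5 h, then at 1, 2, 3, 4 and 7 days.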

[12] = system: Onchocerca volvulus; assay: Mean motility score for treated Onchocerca volvulus excluding LLCMK2 feeder cells at a concentration of 5*10e-5 M at 2 h
[13] = system: Onchocerca volvulus; assay: Mean motility score for treated Onchocerca volvulus excluding LLCMK2 feeder cells at a concentration of 3.1*10e-6 M at 1 h
[14] = system: Brugia pahangi; assay: anti-filarial Activity was measured against Brugia pahangi in jirds at 25 mg/kg/day(5 days) dose; format: functional; how it was run: as §2
[15] = system: Onchocerca gutturosa; assay: Mean motility score for treated Onchocerca gutturosa involving LLCMK2 feeder cells at a concentration of 5*10e-5 M at 4.5 h; format: functional; how it was run: as §1
[16] = system: Onchocerca volvulus; assay: Colorimetric quantification of male Onchocerca volvulus viability, expressed as % inhibition of formazan formation at 3.1*10e-6 M conc. by using tetrazolium Dye MTT assay; format: functional
How it was run: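 Male O. volvulus dissected from human nodules within 24 h (kept in medium on ice), cultured without feeder cells in medium with 10% serum; drug from DMSO stock. MTT after 96 h: single worm, 0.5 mg/mL MTT, 30 min at 36.5 °C, formazan dissolved in DMSO 1 h at room temperature, absorbance 490 nm against DMSO blank.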

[17] = system: Onchocerca gutturosa; assay: Mean motility score for treated Onchocerca gutturosa involving LLCMK2 feeder cells at a concentration of 5*10e-5 M at 0.5 h; format: functional; how it was run: as §1
[18] = system: Onchocerca volvulus; assay: Mean motility score for treated Onchocerca volvulus excluding LLCMK2 feeder cells at a concentration of 3.1*10e-6 M at 48 h
[19] = system: Onchocerca gutturosa; assay: Mean motility score for treated Onchocerca gutturosa involving LLCMK2 feeder cells at a concentration of 3.05*10e-9 M at 3 h; format: functional; how it was run: as §1
[20] = system: Onchocerca gutturosa; assay: Mean motility score for treated Onchocerca gutturosa involving LLCMK2 feeder cells at a concentration of 5*10e-5 M at 2.5 h; format: functional; how it was run: as §1
[21] = system: Onchocerca gutturosa; assay: Mean motility score for treated Onchocerca gutturosa involving LLCMK2 feeder cells at a concentration of 3.05*10e-9 M at 4 h; format: functional; how it was run: as §1
[22] = system: Onchocerca volvulus; assay: Mean motility score for treated Onchocerca volvulus excluding LLCMK2 feeder cells at a concentration of 5*10e-5 M at 72 h
[23] = system: Onchocerca gutturosa; assay: Mean motility score for treated Onchocerca gutturosa involving LLCMK2 feeder cells at a concentration of 5*10e-5 M at 2 h; format: functional; how it was run: as §1
[24] = system: Onchocerca volvulus; assay: Mean motility score for treated Onchocerca volvulus excluding LLCMK2 feeder cells at a concentration of 5*10e-5 M at 24 h
[25] = system: Onchocerca volvulus; assay: Mean motility score for treated Onchocerca volvulus excluding LLCMK2 feeder cells at a concentration of 3.1*10e-6 M at 2 h
[26] = system: Onchocerca gutturosa; assay: Mean motility score for treated Onchocerca gutturosa involving LLCMK2 feeder cells at a concentration of 5*10e-5 M at 1 h; format: functional; how it was run: as §1
[27] = system: Onchocerca gutturosa; assay: Mean motility score for treated Onchocerca gutturosa involving LLCMK2 feeder cells at a concentration of 3.05*10e-9 M at 24 h; format: functional; how it was run: as §1
[28] = system: Onchocerca volvulus; assay: Mean motility score for treated Onchocerca volvulus excluding LLCMK2 feeder cells at a concentration of 5*10e-5 M at 48 h
[29] = system: Onchocerca volvulus; assay: Mean motility score for treated Onchocerca volvulus excluding LLCMK2 feeder cells at a concentration of 5*10e-5 M at 1 h
[30] = system: Brugia pahangi; assay: anti-filarial Activity was measured against Brugia pahangi in jirds at 12.5 mg/kg/day(5 days) dose; format: functional; how it was run: as §2

Row | Structure (SMILES) | Inhibition [1] [%] | Motility [2] | Motility [3] | Motility [4] | Motility [5] | Motility [6] | Motility [7] | Suppression [8] [%] | Motility [9] | Motility [10] | Motility [11] | Motility [12] | Motility [13] | Suppression [14] [%] | Motility [15] | Inhibition [16] [%] | Motility [17] | Motility [18] | Motility [19] | Motility [20] | other results
1 | C/C(=N\NC(S)=Nc1ccccc1N)c1ccccn1 | 72.9 | 1.6 | 9.5 | 6.3 | 5 | 1.2 | 7.5 | 94 | 7.5 | 4.5 | 8.3 | 6 | 5 | 100 | 9.5 | 65.3 | 10 | 2 | 7.5 | 9.5 | Motility [21]: 5.8; Motility [22]: 2.4; Motility [23]: 8.5; Motility [24]: 4.4; Motility [25]: 6; Motility [26]: 10; Motility [27]: 7.3; Motility [28]: 3.6; Motility [29]: 5; Suppression [30]: 16%
2 | C/C(=N\NC(=S)N1CCCCCC1)c1ccccn1 | 90.3 | 3.4 | 4.8 | 6.8 | 8 | 1 | 9.5 | 100 | 6 | 3.5 | 0 | 8 | 6.6 | 84 | 1.8 | 39.6 | 6 | 0.6 | 8.8 | 3.8 | Motility [21]: 7.8; Motility [22]: 1; Motility [23]: 4.8; Motility [24]: 1.6; Motility [25]: 6.6; Motility [26]: 4.8; Motility [27]: 9.3; Motility [28]: 1; Motility [29]: 8.4; Suppression [30]: 100%
